Screens: PubChem, several laboratories
mABHD4 FP: inhibits mouse alpha/beta hydrolase domain 4. Q8VD66. 0.54% of 370,000 active. purified mABHD4, FP-Rh probe fluorescence polarization. inhibition, % at 8.92 µM;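 active = inhibition exceeding the mean over every tested compound plus 3 SD, cut at about 30% in these data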;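 note: 0% = plate median of compound wells and 100% = S159A mutant with DMSO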
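Test system: mABHD4 protein; Read-out basis: % inhibition; Incubation: 45 min + 60 min at 25 °C; Repeats: single replicate; Technique: fluorescence polarization with parallel and perpendicular emission, 525/598 nm; Compound: 8.92 µM, single dose; Benchmarks: full inhibition S159A mutant plus DMSO, zero as sample-well median.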
PRMT1 inh: inhibitors of human PRMT1 | inhibition, % at 2.79 µM | Q99873 | 1.3% of 370,000 active | recombinant PRMT1, activity-based probe fluorescence polarization;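 active = inhibition above about 21% made by adding two undisclosed values, limit read from the data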
HTRA1 inhibitor: blocks human HTRA1 serine peptidase; Q92743; 0.5% of 340,000 active; inhibition, % at 5.96 µM; recombinant HTRA1, FP-rhodamine activity-based probe, fluorescence polarization; in the data active = inhibition above about 36%;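 note: 0% = enzyme with DMSO and 100% = wells lacking enzyme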
ATG4B inhibitor: ATG4B (human) cysteine protease inhibition; 0.51% of 340,000 active; AID 504462; inhibition, % at 8.33 µM; Q9Y4P1; ATG4B cleavage of LC3-PLA2, NBD-HPC fluorescence, 1 h; in the data active = inhibition above about 40%
SIAE primary: blocks human sialic acid acetylesterase. 0.69% of 370,000 active. AID 1053197. SIAE FP-Rh probe binding, fluorescence polarization. Q9HAT2. inhibition, % at 9.66 µM;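 active = inhibition above a cutoff: mean of compounds within the control limits plus 3 SD of those, cut at about 17% in these data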;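 note: 0% = plate median of compound wells and 100% = probe without SIAE protein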
Target sequence (Q9HAT2 whole entry, looked up): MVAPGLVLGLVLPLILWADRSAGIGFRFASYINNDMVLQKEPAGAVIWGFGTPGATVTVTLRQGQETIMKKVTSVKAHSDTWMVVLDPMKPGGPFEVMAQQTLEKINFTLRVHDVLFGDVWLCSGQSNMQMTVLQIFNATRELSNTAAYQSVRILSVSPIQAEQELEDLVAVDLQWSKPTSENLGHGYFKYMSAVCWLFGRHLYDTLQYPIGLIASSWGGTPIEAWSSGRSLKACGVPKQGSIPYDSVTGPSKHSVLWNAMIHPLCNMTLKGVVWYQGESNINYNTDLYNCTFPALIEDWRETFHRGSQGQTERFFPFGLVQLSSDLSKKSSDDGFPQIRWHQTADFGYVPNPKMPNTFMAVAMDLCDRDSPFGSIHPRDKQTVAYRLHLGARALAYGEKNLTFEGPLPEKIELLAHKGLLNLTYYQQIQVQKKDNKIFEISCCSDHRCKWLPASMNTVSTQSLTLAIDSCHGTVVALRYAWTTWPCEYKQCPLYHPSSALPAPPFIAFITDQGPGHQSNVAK
TCR CD3 inh: inhibitors of human TCR-CD3 interaction. TAMRA-labeled TCR probe fluorescence, biochemical. inhibition, % at 9.4 µM. 0.37% of 360,000 active. AID 651800; in the data active = inhibition above about 19%;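 note: recombinant mutant TCR 2C K166C tagged with TAMRA read by polarization; 0% = receptor in buffer alone and 100% = receptor with positive control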
An asterisk follows results filed as active; / = no result shown; ! = not active in a repeat. Compounds with a hit are over-represented: about 2.9% of the library has one in this group of screens.

SMILES	mABHD4 FP	PRMT1 inh	HTRA1 inhibitor	ATG4B inhibitor	SIAE primary	TCR CD3 inh
CCn1c2ccccc2c2cc(C=Nn3c(-c4ccccn4)n[nH]c3=S)ccc21	-4.3	3.3	/	/	3.8	/
O=C(NCC1CCCO1)c1ccc2c(c1)N(Cc1ccccc1)C(=O)CS2=O (centres undefined)	0.0	24.0*	-0.1	2.5	-2.9	2.8
N#CCC1(O)C(=O)Nc2ccccc21 (centres undefined)	9.5	2.5	/	/	3.8	5.8
COC(=O)[C@@]1(Cc2ccc(F)cc2)[C@H]2c3cc(C(=O)N4CCCC4)n(Cc4ccc(S(C)(=O)=O)cc4)c3C[C@H]2CN1C(=O)c1ccccc1	6.0	-1.1	/	/	1.2	8.8
COc1ccc2ccccc2c1C=Nn1c(-c2cc(-c3ccccc3)n[nH]2)n[nH]c1=S	5.7	11.0	/	/	3.1	/
Nc1c(C(=O)NC2CC2)sc2nc3c(c(-c4ccco4)c12)CC/C3=C/c1ccco1	/	/	53.9*	32.1	/	/
O=C(/C=C/c1ccco1)NC(=S)Nc1ccccc1O	18.5	21.3*	/	13.1	8.2	16.4
Cc1ccc(NC(=S)NCCSc2ccc(Cl)cc2)c(C)c1	-16.8	0.1	-28.5	9.2	-2.5	0.6
Cc1nc2sc(C(=O)NCc3ccc4c(c3)OCO4)c(N)c2c(C)c1Cl	-3.0	21.9*	/	/	-0.7	/
CCN(C(=O)COC(=O)c1ccc(Sc2ncn[nH]2)c([N+](=O)[O-])c1)c1ccccc1	-1.2	0.6	/	/	6.2	/
CSC1=N/C(=C\c2ccc(Br)o2)C(=O)S1	11.5	24.6*	-1.1	12.8	2.4	5.7
COc1cc(NC(=O)COC(=O)[C@@H]2CCCN2S(=O)(=O)c2ccc(Cl)cc2)cc(OC)c1OC	-3.4	1.8	-3.8	-9.6	17.8*	3.0
O=C(Sc1n[nH]c(=O)[nH]c1=O)c1ccccc1	1.1	87.6*	6.3	2.6	4.9	1.1
CCC[C@H]1[C@@H](OC(=O)NCc2ccc(OC)cc2)CC[C@@]23CCCN2C(=O)CCC[C@@H]13	-3.6	-8.0	/	/	7.4	/
O=C(COc1cccnc1[N+](=O)[O-])c1ccc(Cl)s1	27.4	51.7*	16.5	7.9	3.6	10.3
CN1C[C@H](C(=O)N[C@]2(C)O[C@@]3(O)[C@@H]4CCCN4C(=O)[C@H](Cc4ccccc4)N3C2=O)CC2c3cccc4[nH]cc(c34)C[C@H]21 (some centres undefined)	4.7	10.8	6.6	-5.9	21.3*!	5.3
O=C(NCc1ccccc1)C(c1ccco1)N1CCN(CCN2CCOCC2)CC1 (centres undefined)	0.3	1.1	/	/	-8.9	-1.4
COC(=O)c1ccccc1NC(=O)c1ccccc1OC	-0.1	-1.3	-6.3	-1.0	-4.2	9.3
CC(=O)Oc1cc2oc(=O)cc(C)c2cc1OC(C)=O	7.8	21.2*	7.0	8.5	-5.7	9.2
Cc1ccc(-c2nn(Cc3ccccc3)cc2/C=C/C(=O)O)cc1C	-8.1	-0.1	-7.6	7.8	0.1	7.5
Cc1cccc(NC(=O)CNC(=O)[C@H](CCc2ccccc2)NC(=O)[C@H]2O[C@@H](n3cnc4c(N)ncnc43)[C@H](O)[C@@H]2O)c1C	7.5	3.6	/	/	14.2	-4.0
O=S1(=O)c2ccc(N3CCSCC3)cc2Oc2ccccc2CN1Cc1cn(Cc2ccccc2C(F)(F)F)nn1	-3.9	-1.1	/	/	-3.5	/
Cc1cc(C)cc(C(=O)Nc2nc3ccccc3[nH]2)c1	17.6	-0.7	0.3	-4.1	-2.8	-1.1
Cc1ccc(C2=Nc3ccccc3SC(c3cccc([N+](=O)[O-])c3)C2)cc1 (centres undefined)	5.4	76.1*	-16.3	-3.9	5.3	-3.3
CCOc1cc(/C=C2\C(=O)N(CCc3ccc(OC)c(OC)c3)C(C)=C2C(=O)OC)ccc1O	17.4	26.5*	-2.2	-20.9	5.7	-1.2
SMILES	mABHD4 FP	PRMT1 inh	HTRA1 inhibitor	ATG4B inhibitor	SIAE primary	TCR CD3 inh
C/C(=N\NS(=O)(=O)c1ccc(C(C)(C)C)cc1)c1ccccc1	2.6	1.8	-13.4	-5.5	-3.8	0.3
N#CC1=C(S)N=C(N)C(c2nc(-c3ccccc3)cs2)C12CCCC2 (centres undefined)	-19.4	33.4*	-0.4	-8.8	-19.8	-3.9
NC(=O)C1CCN(C2=C(Cl)C(=O)c3ccccc3C2=O)CC1	7.0	24.8*	10.4	3.3	-3.8	4.1
CCCCCCCCN1C(=O)N2Cc3cc(F)ccc3C2CS1(=O)=O (centres undefined)	5.2	1.7	/	/	1.7	/
COc1cccc(C2C(C(N)=O)=C(C)Nc3nc(CCCO)nn32)c1OC (centres undefined)	4.7	8.2	-0.4	-3.8	-0.3	-6.6
Cc1[nH]nc2c1C(c1ccc(O)cc1)C1=C(CC(C)(C)CC1=O)N2 (centres undefined)	2.8	1.4	7.4	-0.5	3.8	0.0
